Assay results from PMC2606940 (The Journal of General Physiology, 2009).
Numbering of substitutions follows the chain as printed. Where two headings read alike, the source gives them in different places.

Columns and labels:
CLC-0 E166Q mutant = target: T1, CLC-0 E166Q mutant (Torpedo marmorata, UniProt P21564, C212S/E166Q); experiment: Single-channel recordings, channels expressed in Xenopus oocytes; format: cell-based; conditions: 0.1 mM CPA; −100 mV
T1 sequence (P21564 1-805 E166Q/C212S): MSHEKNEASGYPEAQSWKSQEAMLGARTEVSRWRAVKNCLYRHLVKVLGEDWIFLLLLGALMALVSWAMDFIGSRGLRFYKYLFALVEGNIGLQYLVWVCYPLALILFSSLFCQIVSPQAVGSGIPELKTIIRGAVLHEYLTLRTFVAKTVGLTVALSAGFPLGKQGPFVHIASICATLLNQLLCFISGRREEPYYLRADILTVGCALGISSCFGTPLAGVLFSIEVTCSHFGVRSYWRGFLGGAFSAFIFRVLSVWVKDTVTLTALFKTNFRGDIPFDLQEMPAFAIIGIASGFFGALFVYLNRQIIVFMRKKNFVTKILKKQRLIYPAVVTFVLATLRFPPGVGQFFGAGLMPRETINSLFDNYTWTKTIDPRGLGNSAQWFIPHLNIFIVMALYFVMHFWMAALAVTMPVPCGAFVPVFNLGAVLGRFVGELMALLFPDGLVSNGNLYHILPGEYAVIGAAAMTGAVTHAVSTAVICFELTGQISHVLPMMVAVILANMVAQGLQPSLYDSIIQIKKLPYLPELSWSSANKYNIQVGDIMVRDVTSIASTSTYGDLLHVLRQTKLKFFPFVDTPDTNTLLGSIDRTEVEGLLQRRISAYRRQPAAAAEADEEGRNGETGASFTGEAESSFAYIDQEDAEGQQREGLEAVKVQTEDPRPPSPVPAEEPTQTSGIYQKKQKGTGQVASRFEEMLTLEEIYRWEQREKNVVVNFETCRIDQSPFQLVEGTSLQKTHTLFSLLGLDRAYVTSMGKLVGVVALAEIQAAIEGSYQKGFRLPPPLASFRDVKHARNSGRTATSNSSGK
Outline: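 Single channels were expressed in Xenopus oocytes from cRNA made from a pBluescript construct. Currents were recorded at −100 mV with cytoplasmic CPA at 100 μM, filtered at 200 Hz (four-pole Bessel) and digitized at 1 kHz. Average dwell time of nonconducting events was analysed from the single-channel traces.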

[1] = target: T2, CLC-0 E166C/E127Q mutant (E127Q/K519) (Torpedo marmorata, UniProt P21564, C212S/E127Q/E166C); format: cell-based; conditions: for IC50: read-out: Apparent affinity (K1/2)
T2 sequence (P21564 1-805 E127Q/E166C/C212S): T1 sequence (P21564 1-805 E166Q/C212S) with E127Q, Q166C
Outline: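 CLC-0 mutants in the C212S background were transfected into HEK293 cells with lipofectamine and recorded 1–3 d later as excised inside-out patches. Both sides held 130 mM NaCl, 5 mM MgCl2, 10 mM HEPES and 1 mM EGTA, pH 7.4. CPA was perfused continuously onto the cytoplasmic face. Steady-state current over the last 10 ms was normalized to bracketing blocker-free controls and fitted to a Langmuir function for K1/2. Values are mean ± SEM of ~4–6 patches.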

O=C(O)COc1ccc(Cl)cc1 [CPA, p-chlorophenoxy acetate]
long blocked state in single-channel trace (CLC-0 E166Q mutant): absent | IC50 ([1]; −40 mV): 491 ± 58 µM | IC50 ([1]; −60 mV): 228 ± 23 µM | IC50 ([1]; −80 mV): 113 ± 10 µM | IC50 ([1]; −100 mV): 57 ± 4 µM | IC50 ([1]; −120 mV): 33 ± 3 µM | IC50 ([1]; −140 mV): 21 ± 2 µM | IC50 ([1]; −160 mV): 15 ± 2 µM | apparent koff ([1]; −160 mV): 17.9 s⁻¹ | apparent kon ([1]; −160 mV): 760000 M⁻¹ s⁻¹
